Assay results reported in ChEMBL document CHEMBL1129588, “Development of potent thrombin receptor antagonist peptides” (J Med Chem, 1996).
Starred links: 1 amine or outer side, 2 acyl side, 3 side chain; linkers in the order of their positions; H or OH if unused. Non-standard residues stand in square brackets, D forms with d. Residues, ends and D or L forms follow the SMILES beside them. *: point of attachment. X7 = CC(=O)N(C(=O)/C=C/c1ccc(F)cc1)[C@@H](Cc1ccc(F)cc1)C(=O)*; X8 = C#CC(=O)c1cccc(N([C@@H](Cc2ccc(F)cc2)C(=O)[*:2])[*:1])c1; X9 = CCC(=O)c1cccc(N([C@@H](Cc2ccc(F)cc2)C(=O)[*:2])[*:1])c1; X3 = CC(=O)N(C(=O)/C=C/c1ccccc1)[C@@H](Cc1ccc(F)cc1)C(=O)*; Phe(4-guanidino) = N=C(N)Nc1ccc(C[C@H](N)C(=O)O)cc1; Phe(4-F) = N[C@@H](Cc1ccc(F)cc1)C(=O)O; 1Nal = N[C@@H](Cc1cccc2ccccc12)C(=O)O; 2Nal = N[C@@H](Cc1ccc2ccccc2c1)C(=O)O; Benzoyl(4-Cl) = O=C(c1ccc(Cl)cc1)*; X10 = O=C(c1c[nH]c2ccccc12)*; X5 = O=C(c1cc2ccccc2[nH]1)*; Orn = NCCC[C@H](N)C(=O)O; Thz = O=C(O)[C@@H]1CSCN1; X2 = O=S(=O)(c1cccs1)*; βAla = NCCC(=O)O

Molecular target: T1, Proteinase-activated receptor 1 (Homo sapiens, UniProt P25116)
T1 sequence (P25116 whole entry): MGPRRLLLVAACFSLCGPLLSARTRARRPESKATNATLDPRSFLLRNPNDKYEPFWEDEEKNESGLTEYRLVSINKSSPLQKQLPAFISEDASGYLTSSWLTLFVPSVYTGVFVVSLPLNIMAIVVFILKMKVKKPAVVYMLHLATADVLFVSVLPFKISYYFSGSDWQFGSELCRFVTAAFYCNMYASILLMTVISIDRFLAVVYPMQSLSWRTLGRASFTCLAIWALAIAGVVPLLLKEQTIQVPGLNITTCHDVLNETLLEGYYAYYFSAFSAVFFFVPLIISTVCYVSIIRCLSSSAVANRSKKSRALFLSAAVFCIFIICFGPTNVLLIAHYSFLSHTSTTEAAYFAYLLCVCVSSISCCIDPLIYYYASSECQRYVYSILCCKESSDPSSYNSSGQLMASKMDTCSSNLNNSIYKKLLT

Row | Structure (SMILES) | IC50
1 | CC#Cc1ccccc1C(=O)N(C(C)=O)[C@@H](Cc1ccc(F)cc1)C(=O)N[C@@H](Cc1ccc(NC(=N)N)cc1)C(=O)N[C@@H](CC(C)C)C(=O)N[C@@H](CCCN=C(N)N)C(N)=O | 23 nM
2 | CC(=O)N(C(=O)/C=C/c1ccccc1)[C@@H](Cc1ccc(F)cc1)C(=O)N[C@@H](Cc1c[nH]cn1)C(=O)N[C@@H](CC(C)C)C(=O)N[C@@H](CCCN=C(N)N)C(N)=O | 470 nM
3 | CC(=O)N(C(=O)c1ccccc1N)[C@@H](Cc1ccc(F)cc1)C(=O)N[C@@H](Cc1ccc(NC(=N)N)cc1)C(=O)N[C@@H](CC(C)C)C(=O)N[C@@H](CCCN=C(N)N)C(N)=O | 1000 nM
4 | CCCCC/C=C/CC(=O)N(C(C)=O)[C@@H](Cc1ccc(F)cc1)C(=O)N[C@@H](Cc1ccc(NC(=N)N)cc1)C(=O)N[C@@H](CC(C)C)C(=O)N[C@@H](CCCN=C(N)N)C(N)=O | 35 nM
5 | CC(=O)N(C(=O)/C=C/c1ccc(F)cc1)[C@@H](Cc1ccc(F)cc1)C(=O)N[C@@H](Cc1ccc(NC(=N)N)cc1)C(=O)N[C@@H](CC(C)C)C(=O)N[C@@H](CCCN=C(N)N)C(=O)N[C@@H](CCCN)C(=O)CC(N)=O | 25 nM
6 | CC(=O)N(C(=O)/C=C/c1ccccc1)[C@@H](Cc1cccnc1)C(=O)N[C@@H](Cc1ccc(NC(=N)N)cc1)C(=O)N[C@@H](CC(C)C)C(=O)N[C@@H](CCCN=C(N)N)C(N)=O | 3440 nM
7 | CC(=O)N(C(=O)/C=C/c1ccccc1)[C@@H](Cc1ccc(F)cc1)C(=O)N[C@@H](CCc1ccccc1)C(=O)N[C@@H](CC(C)C)C(=O)N[C@@H](CCCN=C(N)N)C(N)=O | 630 nM
8 | CC(=O)N(C(=O)Cc1cccc2ccccc12)[C@@H](Cc1ccc(F)cc1)C(=O)N[C@@H](Cc1ccc(NC(=N)N)cc1)C(=O)N[C@@H](CC(C)C)C(=O)N[C@@H](CCCN=C(N)N)C(N)=O | 1630 nM
9 | C#CC(=O)c1cccc(N(C(C)=O)[C@@H](Cc2ccc(F)cc2)C(=O)N[C@@H](Cc2ccc(NC(=N)N)cc2)C(=O)N[C@@H](CC(C)C)C(=O)N[C@@H](CCCN=C(N)N)C(=O)N[C@@H](CCCN=C(N)N)C(N)=O)c1 (Ac-[X8][Phe(4-guanidino)]LRR-NH2) | 4 nM
10 | CCC(=O)c1cccc(N(C(C)=O)[C@@H](Cc2ccc(F)cc2)C(=O)N[C@@H](Cc2ccc(NC(=N)N)cc2)C(=O)N[C@@H](CC(C)C)C(=O)N[C@@H](CCCN=C(N)N)C(=O)N[C@@H](CCCN=C(N)N)C(N)=O)c1 (Ac-[X9][Phe(4-guanidino)]LRR-NH2) | 9 nM
11 | CC(=O)N(C(=O)/C=C/c1ccccc1)[C@@H](Cc1ccc(F)cc1)C(=O)N[C@@H](Cc1ccc(NC(=N)N)cc1)C(=O)N[C@@H](CC(C)C)C(=O)N[C@@H](CCCN=C(N)N)C(=O)N[C@@H](CCCN=C(N)N)C(N)=O (X3-[Phe(4-guanidino)]LRR-NH2) | 7.5 nM
12 | CC(=O)N(C(=O)/C=C/c1ccccc1)[C@@H](Cc1ccc(F)cc1)C(=O)N[C@@H](Cc1ccc(NC(=N)N)cc1)C(=O)N[C@@H](CC(C)C)C(=O)N[C@@H](CCCN=C(N)N)C(=O)N[C@@H](CCCN)C(N)=O (X3-[Phe(4-guanidino)]LR[Orn]-NH2) | 6.6 nM
13 | CC(C)C[C@H](NC(=O)[C@H](Cc1ccc(NC(=N)N)cc1)NC(=O)[C@H](Cc1ccc(F)cc1)NC(=O)c1cc2ccccc2[nH]1)C(=O)N[C@@H](CCCN=C(N)N)C(N)=O (X5-[Phe(4-F)][Phe(4-guanidino)]LR-NH2) | 24 nM
14 | CC(=O)N(C(=O)/C=C/c1ccc(F)cc1)[C@@H](Cc1ccc(F)cc1)C(=O)N[C@@H](Cc1ccc(NC(=N)N)cc1)C(=O)N[C@@H](CC(C)C)C(=O)N[C@@H](CCCN=C(N)N)C(=O)N[C@@H](CCCN=C(N)N)C(N)=O (X7-[Phe(4-guanidino)]LRR-NH2) | 19 nM
15 | CC(C)C[C@H](NC(=O)[C@H](Cc1ccc(NC(=N)N)cc1)NC(=O)[C@H](Cc1ccc(F)cc1)NC(=O)c1c[nH]c2ccccc12)C(=O)N[C@@H](CCCN=C(N)N)C(N)=O (X10-[Phe(4-F)][Phe(4-guanidino)]LR-NH2) | 19 nM
16 | CC(=O)N(C(=O)/C=C/c1ccc(F)cc1)[C@@H](Cc1ccc(F)cc1)C(=O)N[C@@H](Cc1ccc(NC(=N)N)cc1)C(=O)N[C@@H](CC(C)C)C(=O)N[C@@H](CCCN=C(N)N)C(N)=O (stereo in doubt; 43) | 20 nM

Other lines, results leading:

Row | IC50 | Structure (SMILES)
17 | 28 nM | CC(=O)N(C(=O)/C=C/c1ccccc1)[C@@H](Cc1ccc(F)cc1)C(=O)N[C@@H](CCCN=C(N)N)C(=O)N[C@@H](CC(C)C)C(=O)N[C@@H](CCCN=C(N)N)C(N)=O
18 | 28 nM | CC(=O)N(C(=O)/C=C/c1ccccc1)[C@@H](Cc1ccc(F)cc1)C(=O)N[C@@H](CCN=C(N)N)C(=O)N[C@@H](CC(C)C)C(=O)N[C@@H](CCCN=C(N)N)C(N)=O
19 | 12 nM | CC(=O)N(C(=O)/C=C/c1ccccc1)[C@@H](Cc1ccc(F)cc1)C(=O)N[C@@H](CCCCN=C(N)N)C(=O)N[C@@H](CC(C)C)C(=O)N[C@@H](CCCN=C(N)N)C(N)=O
20 | 42 nM | CC(=O)N(C(=O)/C=C/c1ccccc1)[C@@H](Cc1cccs1)C(=O)N[C@@H](Cc1ccc(NC(=N)N)cc1)C(=O)N[C@@H](CC(C)C)C(=O)N[C@@H](CCCN=C(N)N)C(N)=O
21 | 93 nM | CC(=O)N(C(=O)/C=C/c1ccccc1)[C@@H](CC1CCCCC1)C(=O)N[C@@H](Cc1ccc(NC(=N)N)cc1)C(=O)N[C@@H](CC(C)C)C(=O)N[C@@H](CCCN=C(N)N)C(N)=O
22 | 160 nM | CC(=O)N(c1cccc(F)c1)[C@@H](Cc1ccc(F)cc1)C(=O)N[C@@H](Cc1ccc(NC(=N)N)cc1)C(=O)N[C@@H](CC(C)C)C(=O)N[C@@H](CCCN=C(N)N)C(N)=O
23 | 680 nM | CC(=O)N(c1ccccc1)[C@@H](Cc1ccc(F)cc1)C(=O)N[C@@H](Cc1ccc(NC(=N)N)cc1)C(=O)N[C@@H](CC(C)C)C(=O)N[C@@H](CCCN=C(N)N)C(N)=O
24 | 110 nM | CC(=O)N(c1cccc(Cl)c1)[C@@H](Cc1ccc(F)cc1)C(=O)N[C@@H](Cc1ccc(NC(=N)N)cc1)C(=O)N[C@@H](CC(C)C)C(=O)N[C@@H](CCCN=C(N)N)C(N)=O
25 | 246 nM | CC(=O)N(C(=O)/C=C/c1ccccc1)[C@@H](Cc1ccc(F)cc1)C(=O)N[C@@H](Cc1ccc2ccccc2c1)C(=O)N[C@@H](CC(C)C)C(=O)N[C@@H](CCCN=C(N)N)C(N)=O
26 | 1530 nM | CC(=O)N(C(=O)/C=C/c1ccc(-c2ccccc2)cc1)[C@@H](Cc1ccc(F)cc1)C(=O)N[C@@H](Cc1ccc(NC(=N)N)cc1)C(=O)N[C@@H](CC(C)C)C(=O)N[C@@H](CCCN=C(N)N)C(N)=O
27 | 8950 nM | CC(C)C[C@H](NC(=O)[C@H](Cc1ccc(NC(=N)N)cc1)NC(=O)[C@H](Cc1ccc(F)cc1)NS(=O)(=O)c1cccs1)C(=O)N[C@@H](CCCN=C(N)N)C(N)=O (X2-[Phe(4-F)][Phe(4-guanidino)]LR-NH2)
28 | 34 nM | CC(=O)N(C(=O)/C=C/c1ccc(C)cc1)[C@@H](Cc1ccc(F)cc1)C(=O)N[C@@H](Cc1ccc(NC(=N)N)cc1)C(=O)N[C@@H](CC(C)C)C(=O)N[C@@H](CCCN=C(N)N)C(N)=O (stereo in doubt; 45)
29 | 23 nM | CC(=O)N(C(=O)/C=C/c1ccc(F)cc1)[C@@H](Cc1ccc(F)cc1)C(=O)N[C@@H](Cc1ccc(NC(=N)N)cc1)C(=O)N[C@@H](CC(C)C)C(=O)N[C@@H](CCCN=C(N)N)C(N)=O (stereo in doubt; 62)
30 | 43 nM | CC(=O)N(C(=O)/C=C/c1ccc(C)cc1)[C@@H](Cc1ccc(F)cc1)C(=O)N[C@@H](Cc1ccc(NC(=N)N)cc1)C(=O)N[C@@H](CC(C)C)C(=O)N[C@@H](CCCN=C(N)N)C(N)=O (stereo in doubt; 63)
31 | 26 nM | CC(C)C[C@H](NC(=O)[C@H](Cc1ccc(NC(=N)N)cc1)NC(=O)[C@H](Cc1ccc(F)cc1)NC(=O)c1ccc(Cl)cc1)C(=O)N[C@@H](CCCN=C(N)N)C(N)=O ({Benzoyl(4-Cl)}-[Phe(4-F)][Phe(4-guanidino)]LR-NH2)

Test system: not listed separately
Experiment: Concentration to stimulate human platelet aggregation
Format: functional
How it was run: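 Peptides were added alone to gel-filtered human platelets, and aggregation was read by microtiter turbidity. EC₅₀ is the concentration stimulating 50% of maximum aggregation. N is the number of determinations. A peptide is called a partial agonist where maximum aggregation was not reached experimentally.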

Row | Structure (SMILES) | EC50
32 | CC(C)C[C@H](NC(=O)[C@H](CC(C)C)NC(=O)[C@H](Cc1ccc(F)cc1)NC(=O)[C@@H](N)CO)C(=O)N[C@@H](CCCN=C(N)N)C(N)=O | 130 nM
33 | CC(C)C[C@H](NC(=O)[C@H](CC(C)C)NC(=O)[C@H](CCc1ccccc1)NC(=O)[C@@H](N)CO)C(=O)N[C@@H](CCCN=C(N)N)C(N)=O | > 300000 nM
34 | CC(=O)N1CSC[C@H]1C(=O)N[C@@H](Cc1ccccc1)C(=O)N[C@@H](CC(C)C)C(=O)N[C@@H](CC(C)C)C(=O)N[C@@H](CCCN=C(N)N)C(N)=O (Ac-[Thz]FLLR-NH2) | > 300000 nM
35 | CC(C)C[C@H](NC(=O)[C@H](Cc1cccc2ccccc12)NC(=O)[C@H](Cc1ccc(F)cc1)NC(=O)[C@@H](N)CO)C(=O)N[C@@H](CCCN=C(N)N)C(N)=O (H-S[Phe(4-F)][1Nal]LR-NH2) | 160 nM

More lines, now with the values ahead:

Row | EC50 | Structure (SMILES)
36 | 400 nM | CC(C)C[C@H](NC(=O)[C@H](CC(C)C)NC(=O)[C@H](Cc1ccccc1)NC(=O)[C@@H](N)CO)C(=O)N[C@@H](CCCN=C(N)N)C(N)=O
37 | 18000 nM | CC(C)C[C@H](NC(=O)[C@H](CC(C)C)NC(=O)[C@H](Cc1ccc(N)cc1)NC(=O)[C@@H](N)CO)C(=O)N[C@@H](CCCN=C(N)N)C(N)=O
38 | > 300000 nM | CC(C)C[C@H](NC(=O)[C@H](CC(C)C)NC(=O)[C@H](Cc1ccc(NC(=N)N)cc1)NC(=O)[C@@H](N)CO)C(=O)N[C@@H](CCCN=C(N)N)C(N)=O
39 | 9270 nM | CC(C)C[C@H](NC(=O)[C@H](CC(C)C)NC(=O)[C@H](Cc1ccc(I)cc1)NC(=O)[C@@H](N)CO)C(=O)N[C@@H](CCCN=C(N)N)C(N)=O
40 | 1800 nM | CC(=O)NCCC(=O)N[C@@H](Cc1ccccc1)C(=O)N[C@@H](CC(C)C)C(=O)N[C@@H](CC(C)C)C(=O)N[C@@H](CCCN=C(N)N)C(N)=O (Ac-[βAla]FLLR-NH2)
41 | 80 nM | CC(C)C[C@H](NC(=O)[C@H](Cc1ccc2ccccc2c1)NC(=O)[C@H](Cc1ccc(F)cc1)NC(=O)[C@@H](N)CO)C(=O)N[C@@H](CCCN=C(N)N)C(N)=O (H-S[Phe(4-F)][2Nal]LR-NH2)
